Screens from PubChem.
E-sel inducer: E-selectin induction on HUVECs; 260,000 tested, 0.37% active; P16581; HUVEC E-selectin immunofluorescence imaging; normalized: neutral wells 0, TNF-alpha wells 100; activation, % at 7.58 µM;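 active means mean E-selectin-positive cell signal at least 10% of the positive control, reached in at least 60% of replicates, without over 20% cell loss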
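Material: HUVEC primary endothelial cells; Amount: 3,000 cells per well; Dosing: single concentration; Medium: EGM-2 growth medium on 0.1% gelatin-coated wells; Read-out basis: percent E-selectin-positive cells; Signal: immunofluorescence imaging; Control set: TNF-alpha, DMSO.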
MLL AF4-AF9 inh: blocks AF4 peptide binding to human AF9; inhibition, % at 10 µM; 350,000 tested, 0.47% active; P42568; AlphaScreen, biotin-AF4 peptide binding to FLAG-AF9; AID 651704;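 active means every replicate reaching a set inhibition limit, whatever the replicate mean, cut at about 25% in these data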;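 further: 0% = plate neutral control median and 100% = total signal loss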
RAD54 branch: blocks human RAD54 Holliday junction branch migration; Q92698; FAM/BHQ fluorescence; inhibition, % at 10.4 µM; 360,000 tested, 0.14% active; AID 602329;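 active means mean normalized replicate activity at least 40 and at least half of replicates scoring 40 or more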;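 further: 0% = median of neutral control wells and 100% = median of positive control wells; inhibitors cause a drop in the FAM fluorescence signal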
Target sequence (Q92698 whole entry, looked up): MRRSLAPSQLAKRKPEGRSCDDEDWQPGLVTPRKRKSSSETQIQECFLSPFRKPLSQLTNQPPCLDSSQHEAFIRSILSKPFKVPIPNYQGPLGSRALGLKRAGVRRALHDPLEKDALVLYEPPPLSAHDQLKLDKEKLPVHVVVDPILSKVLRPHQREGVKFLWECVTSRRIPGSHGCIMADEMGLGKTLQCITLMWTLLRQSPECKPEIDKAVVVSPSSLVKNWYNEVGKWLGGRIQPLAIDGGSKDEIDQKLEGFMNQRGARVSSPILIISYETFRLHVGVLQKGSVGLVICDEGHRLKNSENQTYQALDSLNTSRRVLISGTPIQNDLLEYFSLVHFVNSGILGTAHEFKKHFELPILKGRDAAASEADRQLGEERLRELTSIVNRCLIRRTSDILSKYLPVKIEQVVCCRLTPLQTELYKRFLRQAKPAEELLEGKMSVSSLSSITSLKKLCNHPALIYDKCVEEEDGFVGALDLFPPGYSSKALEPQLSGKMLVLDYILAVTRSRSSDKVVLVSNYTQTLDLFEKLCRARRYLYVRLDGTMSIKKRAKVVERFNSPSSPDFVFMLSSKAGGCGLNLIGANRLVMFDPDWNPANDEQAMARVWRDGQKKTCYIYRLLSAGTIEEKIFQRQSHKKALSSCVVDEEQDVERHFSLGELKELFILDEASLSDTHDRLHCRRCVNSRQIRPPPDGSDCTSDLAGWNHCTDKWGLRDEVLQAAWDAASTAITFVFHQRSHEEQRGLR
GSIS activator: GLuc luminescence reporter in INS-1E cells, primary screen for activators of glucose-dependent secretion of insulin; INS-1E GLuc reporter insulin secretion, 2-3 h; activation, % at 16.6 µM; 370,000 tested, 0.61% active;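 active means lowest replicate activation of at least 40%, so every replicate reaches that level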;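 further: 0% = median of neutral control wells and 100% = median of IBMX positive control wells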
rRNA inh HTS: inhibitors of bacterial rRNA selective over humanized ribosomes; E. coli WT GFP vs humanized-ribosome RFP mutants, fluorescence, 24 h; stronger effect = lower value; DMSO median 0, no signal -100; GFP signal change (wild-type ribosome), % (concentration not given with the values); 350,000 tested, 1.6% active; AID 720706;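 active means significant combined selectivity score with lowered wild-type GFP, culture density cut under 30%, mutant RFP and density less affected; inactive means any of these conditions unmet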
RAD52 inh: blocks human RAD52 DNA annealing. P43351. recombinant RAD52 DNA annealing, FRET fluorescence. inhibition, % at 18.7 µM. 360,000 tested, 0.46% active;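 active means every replicate showing at least 50% inhibition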
* = called active by the depositor; . = not tested or not shown. A selection: hits, their analogues and other compounds. The true share with any hit is near 2.6%.

SMILES	E-sel inducer	MLL AF4-AF9 inh	RAD54 branch	GSIS activator	rRNA inh HTS	RAD52 inh
O=C(C[C@@H]1CC[C@H]2[C@@H](COC[C@H](O)CN2C(=O)Nc2ccccc2)O1)NCCCN1CCOCC1	-0.1	-4.4	-1.7	14.0	-6.7	-6.7
O=C(NCCCN1CCOCC1)[C@@H]1[C@@H](CO)[C@@H]2Cn3c(cccc3=O)[C@H]1N2C(=O)C1CCCC1	-0.1	1.6	.	23.3	2.0	-7.1
COc1ccc2c3c(n(C)c2c1)[C@H](CO)N(C(=O)C1CCCC1)CC31CCN(C(=O)CC2CC2)CC1	0.7	0.1	.	-8.8	-2.1	1.5
COc1ccc(S(=O)(=O)Nc2ccc3c(c2)C(=O)N([C@H](C)CO)C[C@H](C)[C@H](CN(C)C(=O)NC(C)C)O3)cc1	-15.9	.	.	19.9	0.5	.
COc1cccc(CN2CC3(CCN(C)CC3)c3c(n(C)c4cc(OC)ccc34)[C@@H]2CO)c1	0.6	-0.8	.	16.1	4.0	-1.9
CC(C)C[C@H]1COc2cccc(N3CCOCC3)c2S(=O)(=O)N1	-0.2	0.3	.	22.3	9.8	-7.7
CCOC(=O)C1(CC2CCCCO2)CCN(C(=O)Nc2ccc(C(=O)OC)cc2)CC1 (stereo unspecified)	1.0	-3.7	1.4	-30.2	-19.1*	-13.6
O=C(/C=C/c1cccc([N+](=O)[O-])c1)N1CCN(c2ccc(F)cc2)CC1	0.8	.	4.3	-16.9	.	.
COc1ccc(CN2CCN(Cc3ccco3)CC2)cc1	0.0	1.8	-9.1	23.9	8.5	-9.8
COc1ccc(CCNCc2ccccc2N2CCCC2)cc1	0.1	0.9	-22.7	10.0	7.5	-9.5
COc1ccc(C(=O)C2CCCN(C(=O)c3noc4c3CCCC4)C2)c(C)c1 (stereo unspecified)	2.3	-0.7	-10.8	-6.3	-15.2	-9.8
Cc1ccc(NC2=C(N3CCCCC3)C(=O)c3ccccc3C2=O)cc1	.	.	.	-10.0	.	.
Cc1cccn2cc(CNS(=O)(=O)c3ccc4ccccc4c3)nc12	-0.1	-3.5	5.1	65.4*	4.3	-5.9
CCOC(=O)c1c(C)[nH]c(C(=O)C(C)OC(=O)c2cnc(C)cn2)c1C (stereo unspecified)	.	0.0	1.2	-3.7	-25.5*	-11.8
COc1ccccc1NS(=O)(=O)c1cccc(-n2c(O)c(C=Nc3ccccc3C(=O)O)c3ccccc3c2=O)c1	.	0.9	4.4	-32.4	-24.6*	-16.8
COc1ccc(NC(=O)Nc2ccc3c(c2)C(=O)N([C@H](C)CO)C[C@H](C)[C@@H](CN(C)S(=O)(=O)c2ccc(C)cc2)O3)cc1	0.0	2.1	-15.5	-22.6	-3.0	0.4
COc1ccc(S(=O)(=O)N(C)C[C@@H]2Oc3ccc(NC(=O)NC(C)C)cc3CC(=O)N([C@@H](C)CO)C[C@@H]2C)cc1	0.2	0.9	51.3*	27.7	-0.1	14.2
Cc1ccc2[nH]c3c(NCCN4CCOCC4)ncnc3c2c1	.	.	14.4	.	.	.
COc1ccc(CCN(C)Cc2c(O)ccc3ccccc23)cc1OC	0.1	1.7	-9.7	-34.7	-13.9	-16.5
COc1ccc([N+](=O)[O-])c2c(=O)ccoc12	.	.	.	41.0*	.	.
O=S(=O)(NCC1CCCO1)c1ccc(-c2ccc(Cl)cc2)cc1 (stereo unspecified)	-0.1	-3.1	.	11.1	-25.4*	-13.7
C=CCn1c(=S)sc2c(=O)[nH]cnc21	-0.1	-0.3	0.8	-0.9	-23.4*	-9.5
CN(C)c1cc(N/N=C\c2ccccc2)nc(N(C)C)n1	.	26.3*	.	-13.9	-4.0	12.4
CCCCCC(=O)NNC(=S)NC(=O)c1ccccc1[N+](=O)[O-]	.	-3.1	.	-6.3	-32.2*	-22.6
N#C/C(=C\c1ccc(O)cc1)c1nc2ccccc2o1	2.3	1.2	-13.5	-37.9	-35.1*	-491.8
SMILES	E-sel inducer	MLL AF4-AF9 inh	RAD54 branch	GSIS activator	rRNA inh HTS	RAD52 inh
CCn1c(SCC(=O)N(C)Cc2ccc(OC)c(F)c2)nc2cc(S(N)(=O)=O)ccc21	42.3*	2.7	-14.4	3.6	-0.6	-10.2
C[C@@H]1CCCCO[C@H](CN(C)S(=O)(=O)c2ccccc2)[C@@H](C)CN([C@@H](C)CO)C(=O)c2cc(NC(=O)CCCN(C)C)ccc2O1	-0.2	6.4	13.2	13.7	0.4	15.5
CCCCn1c(-c2ccsc2)nc2c1c(=O)[nH]c(=O)n2CCC	.	.	-16.5	.	.	.
CC1CCC(C(C)C)C(OC(=O)Cn2c(-c3ccc(F)cc3)[n+](C)c3ccccc32)C1 (stereo unspecified)	-0.8	-65.9	20.3	61.6	-47.0	39.0
Cc1ccc(S(=O)(=O)N[C@H]2CC[C@@H](CC(=O)NCc3ccccc3F)O[C@@H]2CO)cc1	-1.2	-7.6	-11.9	17.9	-0.6	-0.3
C#CC(=O)CC1(CN(Cc2ccccc2)C(=O)OC(C)(C)C)CCCCC1	0.0	-3.6	-8.9	53.9*	0.9	-4.4
C[C@H]1CN([C@@H](C)CO)C(=O)Cc2cc(NC(=O)CCCCCC(=O)Nc3ccccc3N)ccc2O[C@H]1CN(C)Cc1ccc(C(F)(F)F)cc1	0.1	-0.8	0.5	4.4	-4.4	-16.3
CCCCCCN1C[C@H](O)[C@@H](n2cc(C3CC3)nn2)C[C@@H]1c1ccccc1	.	0.7	-1.9	-39.8	-15.9*	-17.1
COc1ccc(Cl)cc1/C=N/NC(=O)c1c(-c2ccccc2)noc1C	.	0.4	6.7	-15.2	-16.6*	-5.9
CCc1ccc(/C=N/NC(=S)NCCc2ccccc2)cc1	.	.	-3.6	40.6*	.	.
COc1cccc(C(=O)Nc2ccc3c(c2)OC[C@@H](C)N(C(=O)C2CCOCC2)C[C@@H](C)[C@H](OC)CN(C)C3=O)c1	-0.1	-1.2	-9.7	2.9	1.9	-0.2
Nc1c(C(=O)NCc2ccccc2)c2nc3ccccc3nc2n1-c1ccc2c(c1)OCO2	.	.	3.7	.	.	.
C=CCN(CC=C)Cc1cc(=O)n2c(-c3ccccc3)csc2n1	0.0	48.7*	-3.9	1.2	-2.6	-35.9
Cc1ccc(NC(=O)COC(=O)c2ccccc2Cl)cc1S(=O)(=O)N(C)C	-0.1	-3.6	.	-16.6	-33.6*	-13.5
CC(C)Cn1cnc2c(SCc3ccccc3)nc(N)nc21	0.2	-0.5	4.4	5.6	-3.5	-8.7
COc1ccc(OC)c(S(=O)(=O)Nc2cccc3ccccc23)c1	0.0	0.2	4.3	.	-25.4*	-1.6
CCNC(=O)C[C@@H]1CC[C@H]2[C@@H](COC[C@@H](O)CN2C(=O)Nc2c(C)noc2C)O1	0.0	-2.5	4.3	4.5	5.5	-4.6
Cc1nn(-c2ccccc2)c(Cl)c1CN(C(=O)CCl)c1ccc(Cl)cc1	0.0	-0.2	13.3	15.4	-32.2*	-12.5
CCOc1ccc(/C(O)=C2/C(=O)C(=O)N(c3ncccn3)C2c2ccc(Cl)cc2)cc1 (stereo unspecified)	0.9	.	-9.5	-7.1	-31.6*	-18.4
N#CCCCc1cc2ccccc2cn1	.	0.9	-2.9	50.6*	2.1	-10.2
C[C@@H]1CN([C@H](C)CO)C(=O)c2cc(NC(=O)Nc3cccc4ccccc34)ccc2O[C@@H](C)CCCCO[C@H]1CN(C)Cc1ccc(C(=O)O)cc1	0.0	0.7	-9.5	8.0	0.9	15.4
O=C(C[C@H]1CC[C@@H](NC(=O)C2CCOCC2)[C@H](CO)O1)Nc1ccccc1	0.0	-15.7	.	5.7	3.6	2.8
C[C@@H]1CN([C@H](C)CO)C(=O)c2cc(NS(=O)(=O)c3cccs3)ccc2O[C@H]1CN(C)S(C)(=O)=O	33.3*	-2.7	-2.1	5.0	-1.2	-2.0
O=C(c1ccncc1)N1C[C@@H]2N[C@H](C1)C2c1ccc(/C=C/c2ccccc2)cc1 (stereo partly specified)	-0.1	10.4	.	3.3	-3.9	4.4
